Measurements taken from ChEMBL document CHEMBL4673181, “An investigation of the antileishmanial properties of semi-synthetic saponins” (RSC Med Chem, 2020).

Assays:
[1] = test system: Leishmania mexicana; experiment: Antileishmanial activity against axenic amastigote stage of Leishmania mexicana (MNYC/BZ/62/M379) assessed as inhibition of parasite proliferation at 50 uM incubated for 24 hrs by alamar blue dye based fluorescence analysis; assay type: functional
How it was run: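 Primary single-point screen at 50 μM, in duplicate. Axenic L. mexicana amastigotes at 4x10⁵ mL⁻¹ incubated with compound 24 h at 33 °C in sealed plates, then alamarBlue for a further 24 h at the same temperature. Viability read by fluorescence at 560/600 nm against amphotericin B (50 μM) and DMSO controls.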

[2] = test system: Leishmania mexicana; experiment: Antileishmanial activity against axenic amastigote stage of Leishmania mexicana (MNYC/BZ/62/M379) assessed as induction of parasite killing incubated for 24 hrs by alamar blue dye based fluorescence analysis; assay type: functional; conditions: read-out: ED50 (the source's name)
How it was run: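 L. mexicana axenic amastigotes (from promastigotes by pH/temperature shift; Schneider's with 20% HIFBS) at 4x10⁵ mL⁻¹, exposed to three-fold dilutions from 50 μM to 0.21 μM for 24 h at 33 °C in sealed plates. alamarBlue then added for another 24 h, fluorescence read at 560/600 nm. Amphotericin B (50 μM) positive, DMSO negative control. Duplicates on four occasions, EC₅₀ fitted.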

Compound | inhibition at 50 µM [1] | EC50 [2]
CC1(C)CC[C@]2(CO)CC[C@]3(C)C(=CC[C@@H]4[C@@]5(C)CC[C@@H]6O[C@H]([C@H](O)[C@@H](O)[C@H](O)[C@H](O)CO)OC[C@@]6(C)[C@@H]5CC[C@]43C)[C@@H]2C1 | ≥ 95% | > 50 µM
CN1CCN(C(=O)[C@@H]2CCCN2C(=O)N[C@]23CCC(C)(C)C[C@H]2C2=CC[C@@H]4[C@@]5(C)CC[C@@H]6OC(C)(C)OC[C@@]6(C)[C@@H]5CC[C@@]4(C)[C@]2(C)CC3)CC1 | ≥ 95% | 32.4 µM
CC1(C)CC[C@]2(C(=O)O)CC[C@]3(C)C(=CC[C@@H]4[C@@]5(C)CC[C@@H]6OCOC[C@@]6(C)[C@@H]5CC[C@]43C)[C@@H]2C1 | ≥ 95% | 14.9 µM
CC1(C)CC[C@]2(NC(=O)N3CCCNCC3)CC[C@]3(C)C(=CC[C@@H]4[C@@]5(C)CC[C@@H]6OC(C)(C)OC[C@@]6(C)[C@@H]5CC[C@]43C)[C@@H]2C1 | ≥ 95% | > 50 µM
CC1(C)CC[C@]2(C(=O)OCc3ccc([N+](=O)[O-])cc3)CC[C@]3(C)C(=CC[C@@H]4[C@@]5(C)CC[C@H](O)[C@@](C)(CO)[C@@H]5CC[C@]43C)[C@@H]2C1 | ≥ 95% | 36.2 µM
CC1(C)CC[C@]2(NC(=O)N3CCCC3)CC[C@]3(C)C(=CC[C@@H]4[C@@]5(C)CC[C@H](O)[C@@](C)(CO)[C@@H]5CC[C@]43C)[C@@H]2C1 | ≥ 95% | 15.3 µM
CC1(C)CC[C@]2(NC(=O)N3CCC[C@H]3CN3CCCC3)CC[C@]3(C)C(=CC[C@@H]4[C@@]5(C)CC[C@@H]6OC(C)(C)OC[C@@]6(C)[C@@H]5CC[C@]43C)[C@@H]2C1 | ≥ 95% | > 50 µM
CC1(C)CC[C@]2(C(=O)O)CC[C@]3(C)C(=CC[C@@H]4[C@@]5(C)CC[C@@H]6O[C@H](C[C@H]7O[C@H](CO)[C@H](O)[C@H](O)[C@H]7O)OC[C@@]6(C)[C@@H]5CC[C@]43C)[C@@H]2C1 | ≥ 95% | 21.7 µM
CC1(C)CC[C@]2(C(=O)O)CC[C@]3(C)C(=CC[C@@H]4[C@@]5(C)CC[C@H](O[C@@H]6OC[C@H](O)[C@H](O)[C@H]6O)[C@@](C)(CO)[C@@H]5CC[C@]43C)[C@@H]2C1 | ≥ 95% | > 50 µM
CCOP(=O)(OCC)OC[C@@]1(C)[C@@H]2CC[C@]3(C)[C@H](CC=C4[C@@H]5CC(C)(C)CC[C@]5(NC(=O)N5CCOCC5)CC[C@]43C)[C@@]2(C)CC[C@@H]1O | ≥ 95% | 19.3 µM
CC1(C)CC[C@]2(NC(=O)N3CCC[C@H]3CO)CC[C@]3(C)C(=CC[C@@H]4[C@@]5(C)CC[C@@H]6OC(C)(C)OC[C@@]6(C)[C@@H]5CC[C@]43C)[C@@H]2C1 | ≥ 95% | 26.2 µM
C[C@@H]1O[C@@H](O[C@H]2[C@H](O[C@H]3CC[C@@]4(C)[C@@H](CC[C@]5(C)[C@@H]4CC=C4[C@@H]6CC(C)(C)CC[C@]6(C(=O)O)CC[C@]45C)[C@]3(C)CO)OC[C@H](O)[C@@H]2O)[C@H](O)[C@H](O)[C@H]1O [ALPHA-HEDERIN] | ≥ 95% | 19.6 µM
CC1(C)CC[C@]2(NC(=O)O)CC[C@]3(C)C(=CC[C@@H]4[C@@]5(C)CC[C@@H]6O[C@H](C[C@H]7O[C@H](CO)[C@@H](O)[C@H](O)[C@@H]7O)OC[C@@]6(C)[C@@H]5CC[C@]43C)[C@@H]2C1 | ≥ 95% | > 50 µM
CC1(C)CC[C@]2(CO)CC[C@]3(C)C(=CC[C@@H]4[C@@]5(C)CC[C@@H]6O[C@H]([C@H](O)[C@@H](O)[C@H](O)CO)OC[C@@]6(C)[C@@H]5CC[C@]43C)[C@@H]2C1 | ≥ 95% | > 50 µM
C[C@@H]1O[C@@H](C[C@@H]2OC[C@@]3(C)[C@@H]4CC[C@]5(C)[C@H](CC=C6[C@@H]7CC(C)(C)CC[C@]7(C(=O)O)CC[C@]65C)[C@@]4(C)CC[C@@H]3O2)[C@H](O)[C@H](O)[C@H]1O | ≥ 95% | 13.9 µM
CC1(C)CC[C@]2(C(=O)OCC(=O)c3ccccc3)CC[C@]3(C)C(=CC[C@@H]4[C@@]5(C)CC[C@H](O)[C@@](C)(CO)[C@@H]5CC[C@]43C)[C@@H]2C1 | ≥ 95% | 45.9 µM
CC1(C)CC[C@]2(NC(=O)NCc3cccnc3)CC[C@]3(C)C(=CC[C@@H]4[C@@]5(C)CC[C@@H]6OC(C)(C)OC[C@@]6(C)[C@@H]5CC[C@]43C)[C@@H]2C1 | ≥ 95% | 17.5 µM
C[C@@H]1O[C@@H](C[C@@H]2OC[C@@]3(C)[C@@H]4CC[C@]5(C)[C@H](CC=C6[C@@H]7CC(C)(C)CC[C@]7(C(=O)O)CC[C@]65C)[C@@]4(C)CC[C@@H]3O2)[C@@H](O)[C@H](O)[C@@H]1O | ≥ 95% | 19.4 µM

Compound | inhibition at 50 µM [1] | EC50 [2]
C#CCOC(=O)[C@]12CCC(C)(C)C[C@H]1C1=CC[C@@H]3[C@@]4(C)CC[C@H](O)[C@@](C)(CO)[C@@H]4CC[C@@]3(C)[C@]1(C)CC2 | ≥ 95% | 15.1 µM
C=CCOC(=O)[C@]12CCC(C)(C)C[C@H]1C1=CC[C@@H]3[C@@]4(C)CC[C@H](O)[C@@](C)(CO)[C@@H]4CC[C@@]3(C)[C@]1(C)CC2 | ≥ 95% | 22.7 µM
CC1(C)CC[C@]2(NC(=O)N[C@H]3C(O)O[C@H](CO)[C@@H](O)[C@@H]3O)CC[C@]3(C)C(=CC[C@@H]4[C@@]5(C)CC[C@@H]6OC(C)(C)OC[C@@]6(C)[C@@H]5CC[C@]43C)[C@@H]2C1 (some centres undefined) | ≥ 95% | > 50 µM
CCCOC(=O)[C@]12CCC(C)(C)C[C@H]1C1=CC[C@@H]3[C@@]4(C)CC[C@H](O)[C@@](C)(CO)[C@@H]4CC[C@@]3(C)[C@]1(C)CC2 | ≥ 95% | 43.6 µM
CCOCc1ccc(C2OC[C@@]3(C)[C@@H]4CC[C@]5(C)[C@H](CC=C6[C@@H]7CC(C)(C)CC[C@]7(C(=O)O)CC[C@]65C)[C@@]4(C)CC[C@@H]3O2)o1 (some centres undefined) | ≥ 95% | 19.2 µM
CC(=O)OC[C@@]1(C)[C@@H]2CC[C@]3(C)[C@H](CC=C4[C@@H]5CC(C)(C)CC[C@]5(NC(=O)N5CCN(C)CC5)CC[C@]43C)[C@@]2(C)CC[C@@H]1O[C@@H]1OC[C@H](OC(C)=O)[C@H](OC(C)=O)[C@H]1O[C@@H]1O[C@@H](C)[C@H](OC(C)=O)[C@@H](OC(C)=O)[C@H]1OC(C)=O | ≥ 95% | 19.9 µM
CC1(C)CC[C@]2(C(=O)OCCC3OCCCO3)CC[C@]3(C)C(=CC[C@@H]4[C@@]5(C)CC[C@H](O)[C@@](C)(CO)[C@@H]5CC[C@]43C)[C@@H]2C1 | ≥ 95% | > 50 µM
CN(C[C@H](O)[C@@H](O)[C@H](O)[C@H](O)CO)C(=O)N[C@]12CCC(C)(C)C[C@H]1C1=CC[C@@H]3[C@@]4(C)CC[C@@H]5OC(C)(C)OC[C@@]5(C)[C@@H]4CC[C@@]3(C)[C@]1(C)CC2 | ≥ 95% | 19.9 µM
COC(=O)[C@]12CCC(C)(C)C[C@H]1C1=CC[C@@H]3[C@@]4(C)CC[C@H](O)[C@@](C)(CO)[C@@H]4CC[C@@]3(C)[C@]1(C)CC2 | ≥ 95% | 12 µM
CC1(C)CC[C@]2(NC(=O)N3CCC[C@H]3C(=O)NCCCn3ccnc3)CC[C@]3(C)C(=CC[C@@H]4[C@@]5(C)CC[C@@H]6OC(C)(C)OC[C@@]6(C)[C@@H]5CC[C@]43C)[C@@H]2C1 | ≥ 95% | 20.2 µM
CC1(C)CC[C@]2(C(=O)OCc3ccccc3)CC[C@]3(C)C(=CC[C@@H]4[C@@]5(C)CC[C@H](O)[C@@](C)(CO)[C@@H]5CC[C@]43C)[C@@H]2C1 | ≥ 95% | > 50 µM
CC1(C)CC[C@]2(C(=O)O)CC[C@]3(C)C(=CC[C@@H]4[C@@]5(C)CC[C@@H]6O[C@H]([C@H](O)[C@@H](O)[C@@H](O)CO)OC[C@@]6(C)[C@@H]5CC[C@]43C)[C@@H]2C1 | ≥ 95% | 14.6 µM
COC(=O)[C@H](Cc1c[nH]cn1)NC(=O)N[C@]12CCC(C)(C)C[C@H]1C1=CC[C@@H]3[C@@]4(C)CC[C@@H]5OC(C)(C)OC[C@@]5(C)[C@@H]4CC[C@@]3(C)[C@]1(C)CC2 | ≥ 95% | 20.9 µM
CC1(C)CC[C@]2(NC(=O)NCCN3CCCC3)CC[C@]3(C)C(=CC[C@@H]4[C@@]5(C)CC[C@@H]6OC(C)(C)OC[C@@]6(C)[C@@H]5CC[C@]43C)[C@@H]2C1 | ≥ 95% | > 50 µM
C[C@H](O)[C@H](O)[C@@H](O)[C@@H](O)[C@@H]1OC[C@@]2(C)[C@@H]3CC[C@]4(C)[C@H](CC=C5[C@@H]6CC(C)(C)CC[C@]6(CO)CC[C@]54C)[C@@]3(C)CC[C@@H]2O1 | ≥ 95% | 26.9 µM
CN(C)CCCNC(=O)N[C@]12CCC(C)(C)C[C@H]1C1=CC[C@@H]3[C@@]4(C)CC[C@@H]5OC(C)(C)OC[C@@]5(C)[C@@H]4CC[C@@]3(C)[C@]1(C)CC2 | ≥ 95% | 17.5 µM
CC1(C)CC[C@]2(CO)CC[C@]3(C)C(=CC[C@@H]4[C@@]5(C)CC[C@@H]6O[C@H]([C@H](O)[C@@H](O)[C@@H](O)CO)OC[C@@]6(C)[C@@H]5CC[C@]43C)[C@@H]2C1 | ≥ 95% | 
